STAT3 inh: STAT3 signaling inhibition; inhibition, % at 5.5 µM; AID 862; U3A cells, IL-6 STAT3-luciferase reporter, luminescence; host cell line lacks STAT1; 190,000 compounds, 0.89% hits;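 active = inhibition above the mean inhibition across all screened compounds plus 3 SD, cut at about 44% in these data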;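 also: 0% = DMSO only wells and 100% = 100 µM nifuroxazide control wells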
APP 5'UTR act: activates APP 5'UTR luciferase reporter; activation, % at 2 µM; 190,000 compounds, 1% hits; SH-SY5Y APP 5'UTR luciferase reporter, luminescence; zero percent = DMSO vehicle wells;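 active = activation above a set limit, based on mean plus 3 SD of controls, cut at about 140% in these data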
NF-kB expr up: compounds increasing NF-kB expression in human neuronal cells; NF-kB reporter expression; active compounds read high; fold change at 12.5 µM; 190,000 compounds, 1.6% hits; AID 1239; in the data active = fold change above about 3.3
STAT1 blocker: inhibitors of IFN-gamma induced STAT1 signaling. inhibition, % at 5.5 µM. 200,000 compounds, 0.35% hits. NIH 3T3 STAT1-luciferase reporter, luminescence. AID 920;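 active = inhibition above a set limit, the mean inhibition across all tested compounds plus 3 SD, cut at about 34% in these data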;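 also: 0% = IFN-gamma with DMSO and 100% = IFN-gamma with 300 µM nifuroxazide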
STAT3 activator: activators of IL-6 induced STAT3 signaling; U3A cells, IL-6 STAT3-luciferase reporter, luminescence; 100% = signal with IL-6 EC80 alone; activation (% of control), % at 5.6 µM; 190,000 compounds, 0.91% hits; AID 871;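 active = activation above the screen-wide mean of compound activation plus 3 SD, cut at about 130% in these data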;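 also: 0% = background luminescence of wells with medium and substrate only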
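Assay system – human STAT1-deficient U3A cells with stable STAT3-luciferase reporter · Also added – IL-6 (33 ng/mL) · Schedule – compound 1 h, then IL-6 6 h at 37 °C · Technique – reporter luminescence signal · Evaluation – % activation versus median of IL-6-stimulated wells · Benchmarks – IL-6-only wells as 100% reference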
STAT1 activator: increases IFN-gamma driven STAT1 reporter signal. 200,000 compounds, 2.6% hits. NIH 3T3 STAT1-luciferase reporter, luminescence; 100% = IFN-gamma alone, no compound. activation (% of control), % at 5.5 µM;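 active = activation above the screen-wide mean activation plus 3 SD, cut at about 130% in these data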;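 also: raw ratio to IFN-gamma control signal so 100% means no change and 0% no light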
The depositor's hits bear a star. An excerpt weighted towards active compounds, which were near 5.1% of everything screened.

SMILES	STAT3 inh	APP 5'UTR act	NF-kB expr up	STAT1 blocker	STAT3 activator	STAT1 activator
Cc1ccc(NC(=O)COC(=O)c2ccco2)cc1	2	15	1.1	-5	101	103
Cc1ccc2nc(-c3ccccn3)oc2c1	39	176*	4.5*	-17	72	116
Cc1c(Cl)c(C(=O)NNC(=S)Nc2ccccc2)nn1C	19	43	1.9	-15	85	114
Oc1ccc(Cl)cc1C1=NNC(c2cc(Br)cc3c2OCOC3)C1 (centres undefined)	13	11	1.3	-7	91	104
COc1ccc(NC(=O)Nc2nnc(C(C)C)s2)cc1	12	69	2.4	-33	97	130*
Cc1nc(NC(=O)c2ccc(F)cc2)nc2cc3c(cc12)OCO3	5	9	0.77	-12	100	110
CCc1cc2c(=O)[nH]c(N3CCCC3)nc2s1	-13	15	1.4	-10	109	112
COc1ccc(NC(=O)CN2C(=O)c3cccc4cccc2c34)cc1OC	5	1	1.4	7	96	93
CCn1cnc2cc(NCc3ccc(C)cc3)ccc21	3	87	2.4	-38	100	136*
O=[N+]([O-])c1cccc(-c2csc(Nc3ccccc3)n2)c1	-46	83	2.6	-49	147*	143*
CN1c2ccccc2N(C)C1(C)c1cccc2ccccc12	4	-7	0.58	3	96	97
CNc1nc(C)c(C(=O)OCc2ccccc2)s1	0	28	5*	-17	101	116
COc1cccc2sc(N(CCCN(C)C)C(=O)c3sc4ccccc4c3Cl)nc12	-2	-11	0.97	4	101	97
Cc1cc(C(=O)O)ccc1-n1c(C)cc(/C=C(/C#N)C(=O)Nc2ccccc2)c1C	4	26	0.96	1	100	97
CCCCNS(=O)(=O)c1cccc(S(=O)(=O)N2CCCC2)c1	-2	2	0.91	-2	105	101
Nc1ccccc1C#Cc1ccccc1	6	119	8.7*	-52	97	146*
O=C(/C=C/NNC(=O)c1ccc(Cl)cc1)c1ccccc1	-2	1	0.91	-36	105	133*
O=C(Nc1ccc(CN2CCOCC2)cc1)c1cccc(-c2cc3ccccc3oc2=O)c1	15	3	0.52	-13	93	111
Cc1ccc(NC(=O)CCSc2ccccn2)cc1	12	81	3	-48	92	142*
Oc1ccccc1CNc1ccc(Br)cn1	10	71	5.4*	-13	95	112
Cc1ccc(CN2CCN(/N=C\c3cccc([N+](=O)[O-])c3)CC2)cc1	8	1	0.98	1	95	97
CCN1CCN(c2ccc(NC(=O)c3ccc(F)cc3)cc2Cl)CC1	8	27	1.6	-17	99	113
COc1ccccc1OCCN1CSC(=S)N(C)C1	3	-5	6.6*	-8	100	107
Cc1ccccc1-c1nnc(SCc2ccccc2F)o1	2	142*	6.4*	-53	101	148*
COc1cccc(-c2nc(-c3ccccn3)no2)c1OC	15	88	1.7	-34	90	136*
SMILES	STAT3 inh	APP 5'UTR act	NF-kB expr up	STAT1 blocker	STAT3 activator	STAT1 activator
O=C(COc1ccccc1)Nc1ccc(-c2nnc(-c3ccco3)o2)cc1	3	31	1.8	-27	100	125
CC(=O)c1sc(NC(=O)C=C(C)C)nc1C	7	13	1.9	-6	96	105
CCNc1nc(N2CCCC2)nc(N2CCCC2)n1	-14	1	1.2	16	114	86
O=C(N/N=C/c1ccc(Br)s1)Nc1ccccc1	19	21	1.7	-33	88	130*
CCN(CC)C(=O)COc1ccc(/C(C)=N/NC(=O)c2ccccc2O)cc1	4	-1	1.6	6	99	94
CC(Sc1nc2ccccc2[nH]1)C(=O)O (centres undefined)	4	0	0.94	2	103	98
Cc1cc2ncc(-c3ccc(Cl)cc3)c(N)n2n1	-10	45	1.2	-32	113	129*
